Measured values from ChEMBL document CHEMBL1154934, “Identification of piperazine-bisamide GHSR antagonists for the treatment of obesity” (Bioorg Med Chem Lett, 2010).

Tests used:
[1] = molecular target: Sodium-dependent noradrenaline transporter (Homo sapiens, UniProt P23975); experiment: Inhibition of NET
[2] = molecular target: Growth hormone secretagogue receptor type 1 (Rattus norvegicus) (UniProt O08725); experiment: Agonist activity at rat GHSR expressed in CHO cells assessed as increase in ghrelin-induced [3H]IP accumulation at 10 uM after 1 hr by scintillation counting relative to ghrelin; type: functional, cell-based
How it was run: (§1)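 CHO cells stably expressing human or rat GHSR labelled 12 h with 3H-inositol (1 µCi/mL in DMEM), then exposed to ghrelin or compound at 37 °C for 1.0 h. Lysis with 20 mM formic acid, 4 °C, 4 h. Extract taken onto SPA beads, 12 h in the dark, then radioactivity counted. IP accumulation expressed as % of maximal ghrelin response at 10, 1.0 and 0.1 µM.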

[3] = molecular target: Sodium-dependent dopamine transporter (Homo sapiens, UniProt Q01959); experiment: Inhibition of DAT
[4] = molecular target: T1, Growth hormone secretagogue receptor type 1 (Homo sapiens, UniProt Q92847); experiment: Antagonist activity at human GHSR expressed in CHOK1 cells assessed as inhibition of ghrelin-induced intracellular calcium flux by aequorin flash luminescence assay; type: functional, cell-based, CHO-K1
How it was run: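 Aequorin flash luminescence in CHO-K1 cells stably co-expressing human ghrelin receptor and aequorin. […] IC50 values are means of three determinations.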

[5] = molecular target: D(2) dopamine receptor (Homo sapiens, UniProt P14416); experiment: Inhibition of dopamine D2 receptor
[6] = molecular target: Growth hormone secretagogue receptor type 1 (Rattus norvegicus) (UniProt O08725); experiment: Agonist activity at rat GHSR expressed in CHO cells assessed as increase in ghrelin-induced [3H]IP accumulation at 1 uM after 1 hr by scintillation counting relative to ghrelin; type: functional, cell-based; how it was run: as §1
[7] = molecular target: Growth hormone secretagogue receptor type 1 (Rattus norvegicus) (UniProt O08725); experiment: Agonist activity at rat GHSR expressed in CHO cells assessed as increase in ghrelin-induced [3H]IP accumulation at 0.1 uM after 1 hr by scintillation counting relative to ghrelin; type: functional, cell-based; how it was run: as §1
[8] = molecular target: T2, Alpha-2A adrenergic receptor (Homo sapiens, UniProt P08913); experiment: Inhibition of alpha2A adrenergic receptor
T2 sequence (P08913 whole entry): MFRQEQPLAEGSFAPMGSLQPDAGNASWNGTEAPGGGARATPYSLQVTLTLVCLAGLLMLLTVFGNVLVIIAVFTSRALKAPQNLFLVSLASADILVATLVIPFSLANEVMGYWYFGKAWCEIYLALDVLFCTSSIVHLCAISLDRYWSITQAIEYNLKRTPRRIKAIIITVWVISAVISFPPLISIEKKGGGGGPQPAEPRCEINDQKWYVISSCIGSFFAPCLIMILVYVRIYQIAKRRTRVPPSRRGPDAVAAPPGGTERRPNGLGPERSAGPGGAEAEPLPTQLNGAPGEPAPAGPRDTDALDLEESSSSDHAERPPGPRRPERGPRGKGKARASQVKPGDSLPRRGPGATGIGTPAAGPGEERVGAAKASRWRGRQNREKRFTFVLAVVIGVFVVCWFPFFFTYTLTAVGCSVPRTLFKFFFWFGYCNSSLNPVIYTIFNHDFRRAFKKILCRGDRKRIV

[9] = molecular target: Muscarinic acetylcholine receptor M3 (Homo sapiens, UniProt P20309); experiment: Inhibition of muscarinic M3 receptor
[10] = molecular target: Histamine H2 receptor (Homo sapiens, UniProt P25021); experiment: Inhibition of histamine H2 receptor
[11] = molecular target: D(3) dopamine receptor (Homo sapiens, UniProt P35462); experiment: Inhibition of dopamine D3 receptor
[12] = molecular target: 5-hydroxytryptamine receptor 2A (Homo sapiens, UniProt P28223); experiment: Inhibition of 5HT2A (receptor)
[13] = molecular target: T1, Growth hormone secretagogue receptor type 1; experiment: Agonist activity at human GHSR expressed in CHO cells assessed as increase in ghrelin-induced [3H]IP accumulation at 10 uM after 1 hr by scintillation counting relative to ghrelin; type: functional, cell-based; how it was run: as §1
[14] = molecular target: Sodium-dependent serotonin transporter (Homo sapiens, UniProt P31645); experiment: Inhibition of SERT
[15] = molecular target: T3, 5-hydroxytryptamine receptor 2C (Homo sapiens, UniProt P28335); experiment: Inhibition of 5HT2C (receptor)
T3 sequence (P28335 whole entry): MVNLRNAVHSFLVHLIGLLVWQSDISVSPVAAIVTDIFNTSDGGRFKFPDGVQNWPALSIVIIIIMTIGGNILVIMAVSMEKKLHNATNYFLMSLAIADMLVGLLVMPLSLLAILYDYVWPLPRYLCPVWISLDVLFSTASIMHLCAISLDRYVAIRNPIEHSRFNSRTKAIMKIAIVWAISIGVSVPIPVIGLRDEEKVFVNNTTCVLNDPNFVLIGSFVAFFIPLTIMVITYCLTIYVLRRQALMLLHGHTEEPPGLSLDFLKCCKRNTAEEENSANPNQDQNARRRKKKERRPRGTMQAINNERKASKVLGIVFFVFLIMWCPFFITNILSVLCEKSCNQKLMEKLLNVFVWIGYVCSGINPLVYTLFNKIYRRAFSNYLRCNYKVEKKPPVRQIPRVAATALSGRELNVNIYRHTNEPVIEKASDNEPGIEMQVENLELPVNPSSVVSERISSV

[16] = molecular target: Kappa-type opioid receptor (Homo sapiens, UniProt P41145); experiment: Inhibition of kappa opioid receptor
[17] = molecular target: Mu-type opioid receptor (Homo sapiens, UniProt P35372); experiment: Inhibition of mu opioid receptor
[18] = molecular target: Growth hormone secretagogue receptor type 1 (Rattus norvegicus) (UniProt O08725); experiment: (§2) Inhibition of rat GHSR expressed in CHOK1 cells assessed as inhibition of ghrelin-induced intracellular calcium flux by aequorin flash luminescence assay; type: functional, cell-based; conditions: CHO-K1
[19] = Induction of growth hormone release from Sprague-Dawley rat pituitary cells at 1 uM after 20 mins by RIA assay relative to ghrelin; type: functional, Pituitary gland cell
How it was run: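 Pituitary cells from 6–8-week-old male SD rats plated on poly-D-lysine and cultured 3 days at 37 °C. Washed with DMEM assay buffer (20 mM Hepes, 0.3% BSA) and held 5 min at 37 °C. Treated with rat ghrelin or compound for 20 min, then GH release measured as % of maximal ghrelin response. Means of three determinations.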

[20] = Clearance in mouse at 0.5 mg/kg, iv; type: ADME, organism-based; set-up: dose 0.5 mg/kg, route intravenous; conditions: in vivo
How it was run: (§3)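 Mice dosed intravenously at 0.5 mg/kg. Clearance, MRT and Vdss derived from plasma pharmacokinetics.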

[21] = test system: MDCK; experiment: Ratio of apparent permeability from basolateral to apical over apical to basolateral side of MDCK cells expressing human MDR1; conditions: dog
[22] = Fraction unbound in rat plasma; type: ADME, cell-free
[23] = Ratio of brain AUC to plasma AUC in FVB mouse; type: ADME, cell-free; conditions: brain and plasma
[24] = Ratio of brain AUC to plasma AUC in mdr1a knockout mouse; type: ADME, cell-free; conditions: brain and plasma
[25] = Mean residence time in mouse at 0.5 mg/kg, iv; type: ADME, organism-based; set-up: dose 0.5 mg/kg, route intravenous; conditions: in vivo; how it was run: as §3
[26] = Fraction unbound in mouse plasma; type: ADME, cell-free
[27] = Metabolic stability in rat liver microsomes assessed as compound remaining at 1 uM after 30 mins; type: ADME, Microsome; conditions: read-out: Stability
How it was run: (§4)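 Compound incubated at 1.0 µM initial concentration with rat or human liver microsomes for 30 min. Percentage of compound remaining determined.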

[28] = Metabolic stability in human liver microsomes assessed as compound remaining at 1 uM after 30 mins; type: ADME, Microsome; conditions: read-out: Stability; how it was run: as §4
[29] = Volume of distribution at steady state in mouse at 0.5 mg/kg, iv; type: ADME, organism-based; set-up: dose 0.5 mg/kg, route intravenous; conditions: in vivo, read-out: Vdss; how it was run: as §3
[30] = Inhibition of rat ghrelin-stimulated growth hormone release from Sprague-Dawley rat pituitary cells pretreated for 10 mins before rat ghrelin challenge measured after 20 mins by RIA assay; type: functional, cell-based; conditions: Pituitary gland cell
How it was run: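 Primary pituitary cells from 6–8-week-old male SD rats cultured 3 days at 37 °C, then washed in DMEM/20 mM Hepes/0.3% BSA buffer. Compound pretreatment for 10 min, then co-incubation with rat ghrelin (0.2 µM) plus compound for another 20 min. GH release measured and IC50 derived. Means of three determinations.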

[31] = Inhibition of cytochrome P450; type: ADME
[32] = Clearance in rat at 2 mg/kg, iv; type: ADME, organism-based; set-up: dose 2 mg/kg, route intravenous; conditions: in vivo
How it was run: (§5)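 Rats dosed iv at 2.0 mg/kg for clearance, MRT and Vdss. Oral dosing at 0.5 mg/kg for bioavailability (F).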

[33] = molecular target: Voltage-gated inwardly rectifying potassium channel KCNH2 (Homo sapiens, UniProt Q12809); experiment: Inhibition of human ERG
[34] = Mean residence time in rat at 2 mg/kg, iv; type: ADME, organism-based; set-up: dose 2 mg/kg, route intravenous; conditions: in vivo; how it was run: as §5
[35] = molecular target: Growth hormone secretagogue receptor type 1 (Rattus norvegicus, UniProt O08725); experiment: as §2; type: functional, cell-based, CHO-K1
[36] = molecular target: T1, Growth hormone secretagogue receptor type 1; experiment: Agonist activity at human GHSR expressed in CHO cells assessed as increase in ghrelin-induced [3H]IP accumulation at 1 uM after 1 hr by scintillation counting relative to ghrelin; type: functional, cell-based; how it was run: as §1
[37] = Oral bioavailability in rat at 0.5 mg/kg; type: ADME, organism-based; conditions: in vivo; how it was run: as §5
[38] = Volume of distribution at steady state in rat at 2 mg/kg, iv; type: ADME, organism-based; set-up: dose 2 mg/kg, route intravenous; conditions: in vivo, read-out: Vdss
[39] = molecular target: T1, Growth hormone secretagogue receptor type 1; experiment: Agonist activity at human GHSR expressed in CHO cells assessed as increase in ghrelin-induced [3H]IP accumulation at 0.1 uM after 1 hr by scintillation counting relative to ghrelin; type: functional, cell-based; how it was run: as §1

Chain of Kappa-type opioid receptor (P41145 whole entry): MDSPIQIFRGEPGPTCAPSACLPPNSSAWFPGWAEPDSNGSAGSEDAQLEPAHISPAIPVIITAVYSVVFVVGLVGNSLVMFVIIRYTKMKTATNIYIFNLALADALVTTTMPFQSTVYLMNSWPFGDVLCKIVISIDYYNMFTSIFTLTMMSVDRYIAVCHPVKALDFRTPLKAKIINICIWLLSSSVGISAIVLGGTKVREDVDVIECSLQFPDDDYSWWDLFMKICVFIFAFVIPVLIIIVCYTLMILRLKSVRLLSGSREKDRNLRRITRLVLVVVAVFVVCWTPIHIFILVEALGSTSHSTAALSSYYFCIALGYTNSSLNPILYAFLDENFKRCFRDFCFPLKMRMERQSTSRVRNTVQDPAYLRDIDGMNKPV
Chain of Mu-type opioid receptor (P35372 whole entry): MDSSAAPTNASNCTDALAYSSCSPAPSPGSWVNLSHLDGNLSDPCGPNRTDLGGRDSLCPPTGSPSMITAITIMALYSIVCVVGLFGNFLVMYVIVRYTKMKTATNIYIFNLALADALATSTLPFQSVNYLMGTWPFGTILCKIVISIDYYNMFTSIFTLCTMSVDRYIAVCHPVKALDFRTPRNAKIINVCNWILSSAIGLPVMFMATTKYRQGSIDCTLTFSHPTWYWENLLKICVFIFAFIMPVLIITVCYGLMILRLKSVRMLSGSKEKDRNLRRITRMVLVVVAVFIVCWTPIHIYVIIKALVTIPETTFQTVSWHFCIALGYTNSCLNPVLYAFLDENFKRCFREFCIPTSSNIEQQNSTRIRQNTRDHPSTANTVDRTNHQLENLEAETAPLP
Chain of 5-hydroxytryptamine receptor 2A (P28223 whole entry): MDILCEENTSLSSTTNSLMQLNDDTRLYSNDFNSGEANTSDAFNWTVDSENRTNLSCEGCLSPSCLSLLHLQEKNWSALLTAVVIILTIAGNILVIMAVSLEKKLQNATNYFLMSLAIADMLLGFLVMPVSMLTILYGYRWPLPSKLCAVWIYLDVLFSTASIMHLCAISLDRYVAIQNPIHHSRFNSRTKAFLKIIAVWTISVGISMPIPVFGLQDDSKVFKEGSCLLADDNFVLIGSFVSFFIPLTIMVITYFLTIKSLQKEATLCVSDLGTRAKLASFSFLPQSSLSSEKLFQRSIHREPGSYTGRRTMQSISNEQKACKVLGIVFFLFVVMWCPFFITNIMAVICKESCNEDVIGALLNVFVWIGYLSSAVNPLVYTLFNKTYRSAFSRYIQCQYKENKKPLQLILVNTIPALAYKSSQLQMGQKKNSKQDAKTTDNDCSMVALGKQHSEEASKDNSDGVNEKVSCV
T1 sequence (Q92847 whole entry): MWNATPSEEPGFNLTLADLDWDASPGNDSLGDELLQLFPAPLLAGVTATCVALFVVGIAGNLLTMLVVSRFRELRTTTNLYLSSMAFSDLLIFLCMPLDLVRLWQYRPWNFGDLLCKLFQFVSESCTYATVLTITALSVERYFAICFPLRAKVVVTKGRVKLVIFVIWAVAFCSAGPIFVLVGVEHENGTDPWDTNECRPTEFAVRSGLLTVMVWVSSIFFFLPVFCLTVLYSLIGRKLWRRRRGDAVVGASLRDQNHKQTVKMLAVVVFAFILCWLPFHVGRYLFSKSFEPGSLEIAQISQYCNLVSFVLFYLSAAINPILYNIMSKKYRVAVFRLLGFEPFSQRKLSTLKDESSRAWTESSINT
Chain of Sodium-dependent noradrenaline transporter (P23975 whole entry): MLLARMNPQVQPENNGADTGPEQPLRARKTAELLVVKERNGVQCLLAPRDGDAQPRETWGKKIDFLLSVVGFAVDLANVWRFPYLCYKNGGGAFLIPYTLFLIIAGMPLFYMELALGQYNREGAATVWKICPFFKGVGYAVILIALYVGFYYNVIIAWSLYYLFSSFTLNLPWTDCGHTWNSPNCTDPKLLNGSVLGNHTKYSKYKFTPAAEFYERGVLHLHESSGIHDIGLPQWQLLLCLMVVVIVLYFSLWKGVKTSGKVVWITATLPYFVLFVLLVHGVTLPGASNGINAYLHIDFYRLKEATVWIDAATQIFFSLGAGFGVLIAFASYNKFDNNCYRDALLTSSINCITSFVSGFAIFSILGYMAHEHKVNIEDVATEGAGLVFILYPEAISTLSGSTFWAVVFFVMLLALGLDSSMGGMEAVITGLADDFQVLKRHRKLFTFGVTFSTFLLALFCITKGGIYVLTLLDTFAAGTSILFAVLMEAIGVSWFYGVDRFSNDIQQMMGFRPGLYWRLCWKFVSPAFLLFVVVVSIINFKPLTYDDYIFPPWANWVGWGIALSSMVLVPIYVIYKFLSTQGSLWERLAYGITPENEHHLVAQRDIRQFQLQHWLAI
Chain of Growth hormone secretagogue receptor type 1 (Rattus norvegicus) (O08725 whole entry): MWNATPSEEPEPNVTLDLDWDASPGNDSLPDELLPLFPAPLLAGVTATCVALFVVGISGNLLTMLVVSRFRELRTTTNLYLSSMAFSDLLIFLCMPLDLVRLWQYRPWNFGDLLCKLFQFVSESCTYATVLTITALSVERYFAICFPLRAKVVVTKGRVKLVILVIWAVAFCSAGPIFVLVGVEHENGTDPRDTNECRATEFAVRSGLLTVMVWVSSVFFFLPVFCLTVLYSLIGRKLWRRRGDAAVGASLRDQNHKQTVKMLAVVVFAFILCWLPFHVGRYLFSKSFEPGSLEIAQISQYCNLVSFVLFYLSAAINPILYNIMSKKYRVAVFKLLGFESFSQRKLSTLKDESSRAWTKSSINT
Chain of Sodium-dependent dopamine transporter (Q01959 whole entry): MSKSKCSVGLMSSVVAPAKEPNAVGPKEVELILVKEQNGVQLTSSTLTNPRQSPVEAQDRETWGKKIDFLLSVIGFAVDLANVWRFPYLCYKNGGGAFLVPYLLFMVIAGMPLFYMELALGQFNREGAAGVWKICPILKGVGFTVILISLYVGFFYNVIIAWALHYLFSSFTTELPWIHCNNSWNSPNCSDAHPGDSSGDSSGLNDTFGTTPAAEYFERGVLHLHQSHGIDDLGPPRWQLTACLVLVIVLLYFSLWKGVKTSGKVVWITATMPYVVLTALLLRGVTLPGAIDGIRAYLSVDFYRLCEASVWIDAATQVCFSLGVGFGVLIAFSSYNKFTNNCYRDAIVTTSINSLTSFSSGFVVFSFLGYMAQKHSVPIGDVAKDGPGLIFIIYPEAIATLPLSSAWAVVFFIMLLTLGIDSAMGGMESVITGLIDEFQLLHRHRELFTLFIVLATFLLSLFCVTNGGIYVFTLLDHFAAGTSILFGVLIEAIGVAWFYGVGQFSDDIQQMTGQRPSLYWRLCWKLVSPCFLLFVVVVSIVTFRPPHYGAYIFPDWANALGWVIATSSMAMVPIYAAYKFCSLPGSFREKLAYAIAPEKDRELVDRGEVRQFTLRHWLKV
Chain of D(2) dopamine receptor (P14416 whole entry): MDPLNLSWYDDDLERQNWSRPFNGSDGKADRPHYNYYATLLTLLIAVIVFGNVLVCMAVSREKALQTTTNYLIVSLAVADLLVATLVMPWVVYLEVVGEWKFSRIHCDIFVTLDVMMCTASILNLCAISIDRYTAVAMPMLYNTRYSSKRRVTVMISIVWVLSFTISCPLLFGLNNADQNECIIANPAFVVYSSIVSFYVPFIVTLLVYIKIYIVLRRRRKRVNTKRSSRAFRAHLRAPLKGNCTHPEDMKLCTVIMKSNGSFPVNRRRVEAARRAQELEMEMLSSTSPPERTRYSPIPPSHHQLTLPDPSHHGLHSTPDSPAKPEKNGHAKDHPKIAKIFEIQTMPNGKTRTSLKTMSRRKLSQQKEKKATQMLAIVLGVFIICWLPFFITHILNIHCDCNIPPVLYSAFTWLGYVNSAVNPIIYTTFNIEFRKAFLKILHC
Chain of D(3) dopamine receptor (P35462 whole entry): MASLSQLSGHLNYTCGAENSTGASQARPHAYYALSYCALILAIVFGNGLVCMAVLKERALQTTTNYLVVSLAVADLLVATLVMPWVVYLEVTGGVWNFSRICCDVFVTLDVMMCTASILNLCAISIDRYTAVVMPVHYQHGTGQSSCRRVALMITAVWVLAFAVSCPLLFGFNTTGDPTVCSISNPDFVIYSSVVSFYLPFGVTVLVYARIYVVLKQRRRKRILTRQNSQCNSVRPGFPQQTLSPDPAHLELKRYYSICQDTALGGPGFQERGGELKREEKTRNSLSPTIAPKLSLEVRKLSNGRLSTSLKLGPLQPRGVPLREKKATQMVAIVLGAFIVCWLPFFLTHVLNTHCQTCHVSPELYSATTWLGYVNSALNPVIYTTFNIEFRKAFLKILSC
Chain of Histamine H2 receptor (P25021 whole entry): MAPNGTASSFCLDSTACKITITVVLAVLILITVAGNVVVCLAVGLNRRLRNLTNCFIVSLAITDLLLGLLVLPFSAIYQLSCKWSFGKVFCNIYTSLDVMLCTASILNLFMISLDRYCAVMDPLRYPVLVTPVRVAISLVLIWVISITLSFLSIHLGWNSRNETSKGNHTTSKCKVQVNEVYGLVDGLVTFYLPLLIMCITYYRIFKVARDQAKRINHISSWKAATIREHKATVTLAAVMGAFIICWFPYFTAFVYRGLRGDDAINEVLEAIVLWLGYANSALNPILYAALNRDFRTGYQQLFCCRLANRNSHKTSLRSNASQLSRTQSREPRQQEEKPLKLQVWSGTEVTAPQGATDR
Chain of Growth hormone secretagogue receptor type 1 (Rattus norvegicus, UniProt O08725) (O08725 whole entry): as the sequence (O08725 whole entry) above

SMILES	Ki [1]	Activity [2]	Ki [3]	IC50 [4]	Ki [5]	Ki [8]	Ki [9]	Ki [10]	Ki [11]	Ki [12]	Activity [13]	Ki [14]	Ki [15]	Ki [16]	Ki [17]	IC50 [18]	Activity [19]	further results
O=C(c1ccc(-c2ccccc2)cc1)N1CCN(C(=O)c2ccc3cc[nH]c3c2)CC1	> 10 µM	14%	> 10 µM	0.1 µM	> 10 µM	> 10 µM	> 10 µM	> 10 µM	> 10 µM	> 10 µM	18%	> 10 µM	> 10 µM	> 10 µM	> 10 µM			Activity [6]: 14%; Activity [7]: 24%
C[C@H]1CN(C(=O)c2ccc(-c3ccncc3F)c(F)c2)CCN1C(=O)c1ccc2cc[nH]c2c1		-1%		0.042 µM												0.045 µM		
C[C@H]1CN(C(=O)c2ccc(-c3ccncc3F)cc2)CCN1C(=O)c1ccc2cc[nH]c2c1		-2%		0.031 µM												0.049 µM		
C[C@H]1CN(C(=O)c2ccc(-c3ccccc3Cl)cc2)CCN1C(=O)c1ccc2cc[nH]c2c1	> 10 µM	32%	> 10 µM	0.0021 µM	> 10 µM	> 10 µM	> 10 µM	> 10 µM	> 10 µM	> 10 µM	35%	> 10 µM	> 10 µM	> 10 µM	> 10 µM		24%	
COc1cccc(-c2ccc(C(=O)N3CCN(C(=O)c4ccc5cc[nH]c5c4)[C@@H](C)C3)cc2)c1	> 10 µM	46%	> 10 µM	0.012 µM	> 10 µM	> 10 µM	> 10 µM	> 10 µM	> 10 µM	> 10 µM	45%	> 10 µM	> 10 µM	> 10 µM	> 10 µM		40%	
Cc1ccccc1-c1ccc(C(=O)N2CCN(C(=O)c3ccc4cc[nH]c4c3)[C@@H](C)C2)cc1	> 10 µM	31%	> 10 µM	0.0029 µM	> 10 µM	> 10 µM	> 10 µM	> 10 µM	> 10 µM	> 10 µM	32%	> 10 µM	> 10 µM	> 10 µM	> 10 µM		18%	
C[C@H]1CN(C(=O)c2ccc(-c3ccncc3)c(F)c2)CCN1C(=O)c1ccc2cc[nH]c2c1		-16%		0.0122 µM												0.0103 µM		clearance [20]: 32.7 mL/min/kg; Ratio [21]: 1.7; fraction unbound [22]: 0.04; Kp [23]: 0.16; Kp [24]: 2.3; MRT [25]: 0.7 h; fraction unbound [26]: 0.04; remaining at 0.5 h, 1 µM [27]: 78%; remaining at 0.5 h, 1 µM [28]: 87%; Vd [29]: 1.4 L/kg; IC50 [30]: 0.093 µM
C[C@H]1CN(C(=O)c2ccc(-c3ccccc3F)cc2)CCN1C(=O)c1ccc2cc[nH]c2c1	> 10 µM	33%	> 10 µM	0.0091 µM	> 10 µM	> 10 µM	> 10 µM	> 10 µM	> 10 µM	> 10 µM	33%	> 10 µM	> 10 µM	> 10 µM	> 10 µM		24%	IC50 [31]: > 10 µM; clearance [32]: 35 mL/min/kg; IC50 [33]: > 10 µM; Activity [6]: 42%; MRT [34]: 1.9 h; Activity [7]: 41%; IC50 [35]: 0.002 µM; Activity [36]: 31%; Kp [23]: 0.26; bioavailability [37]: 17%; Vd [38]: 3.7 L/kg; Activity [39]: 21%
